In ChEMBL document CHEMBL4613254, “Using the Cancer Dependency Map to Identify the Mechanism of Action of a Cytotoxic Alkenyl Derivative from the Fruit of Choerospondias axillaris” (J Nat Prod, 2020):
Activity calls are given as the source filed them. The rule behind the calls is not given here.

Tests used:
[1] = Growth inhibition of human D283 cells assessed as reduction in cell viability after 48 hrs by SRB assay; type: functional; settings: D283, 48 h
Outline: (§1)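 Cells were grown in IMEM with 5% FBS and 25 μg/mL gentamicin at 37 °C and 5% CO2, then seeded at 4,000–6,000 cells/well overnight. DMSO solutions (0.5% v/v final) were added to triplicate wells for 48 h, and time-0 plates were fixed at addition. Fixation was with TCA; for D283, 20% TCA was added straight into the medium. SRB absorbance at 560 nm gave GI50 by non-linear regression.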

[2] = Growth inhibition of human SJCRH30 cells assessed as reduction in cell viability after 48 hrs by SRB assay; type: functional
Outline: (§2)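 Cells were kept in RPMI-1640 with 5% FBS and 50 μg/mL gentamicin at 37 °C and 5% CO2, and plated at 4,000–6,000 cells/well to adhere overnight. Compounds in DMSO (0.5% v/v final) went to triplicate wells for 48 h. Cells were fixed with 10% TCA, and time-0 plates were fixed at dosing. SRB absorbance was read at 560 nm, with GI50 fitted by non-linear regression for each experiment.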

A673 [3] = assay: Growth inhibition of human A673 cells assessed as reduction in cell viability after 48 hrs by SRB assay; type: functional; settings: A673, 48 h; outline: as §2
Hep293TT = assay: Growth inhibition of human Hep293TT cells assessed as reduction in cell viability after 48 hrs by SRB assay; type: functional; outline: as §2
[4] = target: T1, Monocarboxylate transporter 1 (Homo sapiens) (UniProt P53985); assay: Inhibition of MCT1 in human A673 cells assessed as reduction in BrPA-induced cytotoxicity at 10 nM by SRB assay; type: cell-based
T1 sequence (whole entry): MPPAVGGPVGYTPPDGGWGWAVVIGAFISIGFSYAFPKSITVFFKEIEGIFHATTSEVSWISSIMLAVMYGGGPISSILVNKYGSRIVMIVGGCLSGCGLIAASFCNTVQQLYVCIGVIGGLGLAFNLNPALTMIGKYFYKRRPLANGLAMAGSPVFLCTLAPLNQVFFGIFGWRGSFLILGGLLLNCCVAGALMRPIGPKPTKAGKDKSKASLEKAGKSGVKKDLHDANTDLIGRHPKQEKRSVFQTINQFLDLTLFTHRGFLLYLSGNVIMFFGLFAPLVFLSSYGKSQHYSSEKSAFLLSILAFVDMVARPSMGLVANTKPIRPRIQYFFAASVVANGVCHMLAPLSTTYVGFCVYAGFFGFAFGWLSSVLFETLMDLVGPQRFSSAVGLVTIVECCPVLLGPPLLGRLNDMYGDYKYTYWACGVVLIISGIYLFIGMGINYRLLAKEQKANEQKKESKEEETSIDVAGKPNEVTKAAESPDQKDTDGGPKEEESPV
Outline: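 A-673 cells were grown in RPMI-1640 with 5% FBS. Test compound or AZD3965 was added 1 h before BrPA, with DMSO as the vehicle control. Viability was read by SRB staining after TCA fixation, with absorbance at 560 nm.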

A673 [5] = assay: Growth inhibition of human A673 cells assessed as reduction in cell viability up to 10 uM after 48 hrs by SRB assay; type: functional, cell-based; outline: as §2
HeLa = assay: Cytotoxicity against human HeLa cells assessed as reduction in cell viability; type: functional, cell-based
HCT-15 = assay: Cytotoxicity against human HCT15 cells assessed as reduction in cell viability; type: functional, cell-based
A2780 = assay: Cytotoxicity against human A2780 cells assessed as reduction in cell viability; type: functional, cell-based
HCC1806 = assay: Growth inhibition of human HCC1806 cells assessed as reduction in cell viability up to 10 uM after 48 hrs by SRB assay; type: functional, cell-based; outline: as §2
Daoy = assay: Growth inhibition of human DaOY cells assessed as reduction in cell viability up to 10 uM after 48 hrs by SRB assay; type: functional, cell-based; outline: as §1
D341 cell line = assay: Growth inhibition of human D341 cells assessed as reduction in cell viability after 48 hrs by SRB assay; type: functional; settings: D341, 48 h; outline: as §1
SK-ES1 = assay: Growth inhibition of human SK-ES-1 cells assessed as reduction in cell viability after 48 hrs by SRB assay; type: functional; settings: SK-ES1, 48 h; outline: as §2

| SMILES | GI50 [1] [nM] | GI50 [2] [nM] | GI50 (A673 [3]) [nM] | GI50 (Hep293TT) [nM] | also measured |
| --- | --- | --- | --- | --- | --- |
| CCCC/C=C\CCCCCCCCCCC[C@H](O)Cc1cc(O)ccc1O | 240 | 120 | 320 | 700 |  |
| CCCC/C=C\CCCCCCCCCCC[C@H](O)C[C@]1(O)CC(=O)C=C[C@H]1O | 400 | 180 | 580 | 390 |  |
| Cc1[nH]nc(C(F)(F)F)c1Cc1sc2c(c1C(=O)N1C[C@](C)(O)CO1)c(=O)n(C)c(=O)n2C(C)C |  |  |  |  | inhibition [4]: Active; growth inhibition (GI) (A673 [5]): inactive |
| CCCC/C=C\CCCCCCCCCCC[C@@H]1C[C@]2(O)CC(=O)C[C@H](O1)[C@@H]2O |  |  |  |  | IC50 (HeLa): 3000 to 30000 nM; IC50 (HCT-15): 3000 to 30000 nM; IC50 (A2780): 3000 to 30000 nM |
| CCCC/C=C\CCCCCCCCCCCc1cc2cc(O)ccc2o1 | 70 | > 10000 | 190 | > 10000 | growth inhibition (GI) (HCC1806): inactive; growth inhibition (GI) (Daoy): inactive; inhibition [4]: Active; GI50 (D341 cell line): 20 nM; GI50 (SK-ES1): 120 nM |
| CCCC/C=C\CCCCCCCCC[C@H](O)Cc1cc(O)ccc1O | 80 | 170 | 160 | 1020 |  |
| CCCC/C=C\CCCCCCCCC[C@H](O)C[C@]1(O)CC(=O)C=C[C@H]1O | 410 | 240 | 650 | 500 |  |
